Measurements published in ChEMBL document CHEMBL4765307, “Design, synthesis and biological activity of novel 2,3,4,5-tetra-substituted thiophene derivatives as PI3Kα inhibitors with potent antitumor activity” (Eur J Med Chem, 2020).
pIC50, pKi: −log10 of the molar value.

Key:
[1] = target: PI3-kinase p110-alpha/p85-alpha (Homo sapiens, UniProt P42336); experiment: Inhibition of His-tagged human full length PI3Kalpha coexpressed with p85 alpha in baculovirus expression system using PIP2 peptide as substrate incubated for 1 hr in presence ATP by Kinase-Glo assay
[2] = Half life in rat liver microsomes at 1 uM by LC-MS/MS analysis; type: ADME, Microsome
Summary of the method: (§1)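 Compound 1 µM with human or rat microsomes 0.5 mg/mL, preincubated 10 min at 37 °C in 100 mM potassium phosphate pH 7.4, 10 mM MgCl2; started with NADPH, sampled 0–60 min, quenched with cold acetonitrile, LC–MS/MS. A parallel no-NADPH control was run.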

[3] = target: PI3K p110 beta/p85 alpha (Homo sapiens, UniProt P42338); experiment: Inhibition of N-terminal His6-tagged human recombinant full length PI3Kbeta co-expressed with human recombinant full length P85alpha in baculovirus infected Sf21 cells using PIP2 peptide as substrate incubated for 1 hr in presence ATP by ADP-Glo Kinase Assay
Summary of the method: (§2)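 ADP-Glo reagent 1 for 40 min, then reagent 2 with 60 min equilibration before reading. IC50 taken from inhibition curves; average of at least two runs.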

[4] = target: Serine/threonine-protein kinase mTOR (Homo sapiens, UniProt P42345); experiment: Inhibition of N-terminal FLAG-tagged human recombinant mTOR (1362 to end residues) using ULight-4E-BP1 (Thr37/46) peptide as substrate incubated for 1 hr in presence of ATP by Lance Ultra assay
Summary of the method: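 ULight-4E-BP1 (Thr37/46) peptide with 13 µM ATP; 1 h at room temperature. Stopped with EDTA quench buffer plus Eu-anti-phospho-4E-BP1, 15 min shake and 60 min equilibration, TR-FRET read. IC50 from inhibition curves; average of at least two runs.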

[5] = Clearance in Sprague-Dawley rat at 5 mg/kg, iv measured after 24 hrs by LC-MS/MS analysis; type: ADME, organism-based; settings: in vivo
Summary of the method: (§3)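 Male SD rats (n=6), single 5 mg/kg intravenous dose; heparinised blood at 0.083–24 h, centrifuged at 4 °C; plasma quantified by LC–MS/MS; noncompartmental parameters.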

[6] = target: Phosphatidylinositol 4,5-bisphosphate 3-kinase catalytic subunit gamma isoform (Homo sapiens, UniProt P48736); experiment: Inhibition of GST-tagged human recombinant PI3Kgamma catalytic domain (468 to 1203 residues) expressed in insect cells using PIP2 peptide as substrate incubated for 1 hr in presence ATP by ADP-Glo Kinase Assay; summary of the method: as §2
[7] = Metabolic stability in human liver microsomes assessed as parent compound remaining at 1 uM preincubated for 10 mins followed by incubation in phosphate buffer at pH 7.4 for 60 mins by LC-MS/MS analysis; type: ADME, Microsome; settings: time 70 min, read-out: Stabilty; summary of the method: as §1
[8] = Cmax in Sprague-Dawley rat at 5 mg/kg, iv measured after 24 hrs by LC-MS/MS analysis; type: ADME, organism-based; design: route intravenous, dose 5 mg/kg, time 24 hrs; settings: in vivo; summary of the method: as §3
[9] = test system: T47D; experiment: Antiproliferative activity against human T47D cells harboring PIK3CA mutation assessed as reduction in cell viability after 3 days by CellTiter-Glo luminescence assay; type: functional, cell-based; settings: 72 h
Summary of the method: (§4)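 ATCC lines, 10% FBS: T47D, H1975, H460 in RPMI1640; U87MG in DMEM; A549 in F12K. Seeded 3×10^3 per well the day before, exposed to 3-fold serial dilutions or DMSO for 3 days at 37 °C, 5% CO2; CellTiter-Glo luminescence.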

[10] = target: PI3-kinase p110-delta/p85-alpha (Homo sapiens, UniProt O00329); experiment: Inhibition of N-terminal His6-tagged human recombinant full length PI3Kdelta co-expressed with human recombinant full length P85alpha in baculovirus infected Sf21 cells using PIP2 peptide as substrate incubated for 2 hrs in presence ATP by ADP-Glo Kinase Assay
Summary of the method: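 ADP-Glo reagent 1 for 40 min, then reagent 2 with 60 min equilibration. IC50 from inhibition curves; average of at least two runs.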

[11] = Apparent permeability across basolateral to apical side in human Caco2 cells at 2 uM incubated for 2 hrs by LC-MS/MS analysis; type: ADME, cell-based; settings: Caco-2
Summary of the method: (§5)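 Caco-2 monolayers grown 21–28 days; compound 2 µM both directions in duplicate, DMSO <1%; 2 h at 37 °C, 5% CO2 without shaking. Donor and receiver levels by LC/MS/MS; integrity by lucifer yellow. Papp = (dCr/dt)×Vr/(A×C0); efflux ratio = Papp(B-A)/Papp(A-B).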

[12] = target: Phosphatidylinositol 4,5-bisphosphate 3-kinase catalytic subunit alpha isoform (Homo sapiens) (UniProt P42336); experiment: Inhibition of PI3Kalpha in human T47D cells assessed as inhibition of insulin-stimulated Akt phosphorylation at Ser473 residue at 0.3 uM preincubated for 2 hrs followed by incubation with insulin for 2 hrs by western blot analysis relative to control; type: cell-based; settings: time 4.0 hrs
Summary of the method: (§6)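 T47D cells given compound at 37 °C for 2 h, then stimulated with 1 µg/mL insulin for 2 h; lysed in RIPA with protease/phosphatase inhibitors and 1 mM PMSF; BCA-normalised SDS-PAGE, PVDF blot probed overnight at 4 °C for total Akt and pAkt Ser473, infrared secondary detection.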

[13] = Clearance in rat liver microsomes at 1 uM measured after 60 mins by LC-MS/MS analysis; type: ADME, Microsome; settings: read-out: CLH; summary of the method: as §1
[14] = Apparent permeability across apical to basolateral side in human Caco2 cells at 2 uM incubated for 2 hrs by LC-MS/MS analysis; type: ADME, cell-based; settings: Caco-2; summary of the method: as §5
[15] = Metabolic stability in rat liver microsomes assessed as parent compound remaining at 1 uM preincubated for 10 mins followed by incubation in phosphate buffer at pH 7.4 for 60 mins by LC-MS/MS analysis; type: ADME, Microsome; settings: time 70 min, read-out: Stabilty; summary of the method: as §1
[16] = target: Voltage-gated inwardly rectifying potassium channel KCNH2 (Homo sapiens, UniProt Q12809); experiment: Inhibition of human ERG expressed in CHO cells assessed as inhibition of channel tail current at holding potential of -80 mV by Qpatch assay; type: cell-based
Summary of the method: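 CHO cells stably expressing hERG, QPatch in single-hole mode at room temperature, held at […]; each concentration superfused to steady-state block (three superimposable traces), washout between concentrations; cisapride as quality control.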

[17] = target: Phosphatidylinositol 4,5-bisphosphate 3-kinase catalytic subunit alpha isoform (Homo sapiens) (UniProt P42336); experiment: Inhibition of PI3Kalpha in human T47D cells assessed as inhibition of insulin-stimulated Akt phosphorylation at Ser473 residue at 1 uM preincubated for 2 hrs followed by incubation with insulin for 2 hrs by western blot analysis relative to control; type: cell-based; settings: time 4.0 hrs; summary of the method: as §6
[18] = Half life in human liver microsomes at 1 uM by LC-MS/MS analysis; type: ADME, Microsome; summary of the method: as §1
[19] = test system: U-87 MG; experiment: Antiproliferative activity against human U87MG cells harboring PTEN deletion assessed as reduction in cell viability after 3 days by CellTiter-Glo luminescence assay; type: functional, cell-based, U-87MG ATCC; settings: 72 h; summary of the method: as §4
[20] = Clearance in human liver microsomes at 1 uM measured after 60 mins by LC-MS/MS analysis; type: ADME, Microsome; settings: read-out: CLH; summary of the method: as §1

Phosphatidylinositol 4,5-bisphosphate 3-kinase catalytic subunit alpha isoform (Homo sapiens), sequence (P42336 whole entry, canonical isoform): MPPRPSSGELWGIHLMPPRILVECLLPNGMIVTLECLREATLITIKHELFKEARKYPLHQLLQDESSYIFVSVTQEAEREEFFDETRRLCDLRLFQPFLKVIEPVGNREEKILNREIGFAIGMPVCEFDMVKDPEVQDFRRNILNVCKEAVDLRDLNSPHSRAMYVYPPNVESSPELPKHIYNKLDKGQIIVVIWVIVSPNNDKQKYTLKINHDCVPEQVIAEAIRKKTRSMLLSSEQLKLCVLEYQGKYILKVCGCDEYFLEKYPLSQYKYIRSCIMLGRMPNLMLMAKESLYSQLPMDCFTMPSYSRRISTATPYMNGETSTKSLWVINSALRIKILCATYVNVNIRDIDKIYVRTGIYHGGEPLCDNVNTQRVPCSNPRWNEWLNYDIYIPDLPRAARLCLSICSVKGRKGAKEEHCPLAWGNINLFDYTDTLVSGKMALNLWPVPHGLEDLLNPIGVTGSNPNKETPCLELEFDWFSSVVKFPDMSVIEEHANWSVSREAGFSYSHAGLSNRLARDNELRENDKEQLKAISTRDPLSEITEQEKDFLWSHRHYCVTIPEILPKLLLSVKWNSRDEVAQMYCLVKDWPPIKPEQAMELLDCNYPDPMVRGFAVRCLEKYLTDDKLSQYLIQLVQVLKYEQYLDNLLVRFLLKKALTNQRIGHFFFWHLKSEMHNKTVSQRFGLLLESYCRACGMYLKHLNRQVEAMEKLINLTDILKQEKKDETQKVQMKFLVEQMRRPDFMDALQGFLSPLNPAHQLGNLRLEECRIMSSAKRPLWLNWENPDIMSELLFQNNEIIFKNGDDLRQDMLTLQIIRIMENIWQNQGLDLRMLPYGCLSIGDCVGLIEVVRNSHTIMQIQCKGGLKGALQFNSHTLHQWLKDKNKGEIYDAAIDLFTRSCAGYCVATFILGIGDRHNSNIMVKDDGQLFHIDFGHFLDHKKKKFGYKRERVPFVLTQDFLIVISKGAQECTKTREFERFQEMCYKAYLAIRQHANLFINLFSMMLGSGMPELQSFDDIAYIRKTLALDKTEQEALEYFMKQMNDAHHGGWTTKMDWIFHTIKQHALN
Phosphatidylinositol 4,5-bisphosphate 3-kinase catalytic subunit gamma isoform, sequence (P48736 whole entry, the tested form may be a part, canonical isoform): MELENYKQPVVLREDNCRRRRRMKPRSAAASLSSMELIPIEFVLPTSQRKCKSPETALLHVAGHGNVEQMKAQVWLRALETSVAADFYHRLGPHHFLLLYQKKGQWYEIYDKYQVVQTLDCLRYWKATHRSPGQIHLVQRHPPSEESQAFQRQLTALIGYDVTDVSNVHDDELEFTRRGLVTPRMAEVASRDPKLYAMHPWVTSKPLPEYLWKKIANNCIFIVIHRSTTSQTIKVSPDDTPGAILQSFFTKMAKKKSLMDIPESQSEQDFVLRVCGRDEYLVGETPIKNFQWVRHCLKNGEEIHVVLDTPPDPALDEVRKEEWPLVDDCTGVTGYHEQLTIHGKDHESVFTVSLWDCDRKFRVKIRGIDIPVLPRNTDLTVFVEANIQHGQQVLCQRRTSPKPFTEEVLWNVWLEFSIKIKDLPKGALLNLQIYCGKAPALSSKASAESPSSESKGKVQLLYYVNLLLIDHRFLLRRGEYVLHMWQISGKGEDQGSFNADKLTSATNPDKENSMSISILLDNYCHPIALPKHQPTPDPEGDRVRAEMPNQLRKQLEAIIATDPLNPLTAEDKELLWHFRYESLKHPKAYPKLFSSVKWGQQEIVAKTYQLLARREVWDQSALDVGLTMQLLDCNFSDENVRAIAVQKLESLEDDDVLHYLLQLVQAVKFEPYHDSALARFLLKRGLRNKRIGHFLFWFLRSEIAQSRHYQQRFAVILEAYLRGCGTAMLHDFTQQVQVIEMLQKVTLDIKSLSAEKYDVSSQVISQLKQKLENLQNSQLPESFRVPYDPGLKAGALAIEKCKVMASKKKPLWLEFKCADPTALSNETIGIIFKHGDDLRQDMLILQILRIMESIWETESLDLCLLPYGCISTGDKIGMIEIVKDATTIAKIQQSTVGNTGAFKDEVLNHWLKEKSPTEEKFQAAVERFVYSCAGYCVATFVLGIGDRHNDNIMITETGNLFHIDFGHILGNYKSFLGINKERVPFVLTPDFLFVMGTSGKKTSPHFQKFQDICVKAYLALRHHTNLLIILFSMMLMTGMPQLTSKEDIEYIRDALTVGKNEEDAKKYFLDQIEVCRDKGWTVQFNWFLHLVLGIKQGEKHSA
PI3-kinase p110-delta/p85-alpha, sequence (P27986 whole entry): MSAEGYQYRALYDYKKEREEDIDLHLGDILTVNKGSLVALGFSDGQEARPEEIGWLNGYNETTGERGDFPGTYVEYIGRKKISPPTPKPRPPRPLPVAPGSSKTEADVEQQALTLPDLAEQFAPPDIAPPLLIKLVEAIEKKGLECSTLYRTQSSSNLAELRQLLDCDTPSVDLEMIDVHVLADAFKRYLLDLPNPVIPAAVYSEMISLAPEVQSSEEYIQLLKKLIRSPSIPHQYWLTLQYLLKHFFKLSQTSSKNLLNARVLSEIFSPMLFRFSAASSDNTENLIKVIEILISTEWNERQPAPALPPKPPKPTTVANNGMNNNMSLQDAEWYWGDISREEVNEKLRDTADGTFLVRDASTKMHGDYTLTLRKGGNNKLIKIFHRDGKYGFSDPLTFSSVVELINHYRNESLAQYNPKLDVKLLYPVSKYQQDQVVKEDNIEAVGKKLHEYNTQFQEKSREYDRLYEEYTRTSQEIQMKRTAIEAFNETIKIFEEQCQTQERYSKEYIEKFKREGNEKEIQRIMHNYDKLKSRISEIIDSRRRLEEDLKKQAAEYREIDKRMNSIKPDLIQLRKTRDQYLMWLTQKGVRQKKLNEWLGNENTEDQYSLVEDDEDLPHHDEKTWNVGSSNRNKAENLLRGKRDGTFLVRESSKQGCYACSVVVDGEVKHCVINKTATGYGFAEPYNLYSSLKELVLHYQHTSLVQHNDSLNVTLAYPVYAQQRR
PI3-kinase p110-delta/p85-alpha, sequence (O00329 whole entry): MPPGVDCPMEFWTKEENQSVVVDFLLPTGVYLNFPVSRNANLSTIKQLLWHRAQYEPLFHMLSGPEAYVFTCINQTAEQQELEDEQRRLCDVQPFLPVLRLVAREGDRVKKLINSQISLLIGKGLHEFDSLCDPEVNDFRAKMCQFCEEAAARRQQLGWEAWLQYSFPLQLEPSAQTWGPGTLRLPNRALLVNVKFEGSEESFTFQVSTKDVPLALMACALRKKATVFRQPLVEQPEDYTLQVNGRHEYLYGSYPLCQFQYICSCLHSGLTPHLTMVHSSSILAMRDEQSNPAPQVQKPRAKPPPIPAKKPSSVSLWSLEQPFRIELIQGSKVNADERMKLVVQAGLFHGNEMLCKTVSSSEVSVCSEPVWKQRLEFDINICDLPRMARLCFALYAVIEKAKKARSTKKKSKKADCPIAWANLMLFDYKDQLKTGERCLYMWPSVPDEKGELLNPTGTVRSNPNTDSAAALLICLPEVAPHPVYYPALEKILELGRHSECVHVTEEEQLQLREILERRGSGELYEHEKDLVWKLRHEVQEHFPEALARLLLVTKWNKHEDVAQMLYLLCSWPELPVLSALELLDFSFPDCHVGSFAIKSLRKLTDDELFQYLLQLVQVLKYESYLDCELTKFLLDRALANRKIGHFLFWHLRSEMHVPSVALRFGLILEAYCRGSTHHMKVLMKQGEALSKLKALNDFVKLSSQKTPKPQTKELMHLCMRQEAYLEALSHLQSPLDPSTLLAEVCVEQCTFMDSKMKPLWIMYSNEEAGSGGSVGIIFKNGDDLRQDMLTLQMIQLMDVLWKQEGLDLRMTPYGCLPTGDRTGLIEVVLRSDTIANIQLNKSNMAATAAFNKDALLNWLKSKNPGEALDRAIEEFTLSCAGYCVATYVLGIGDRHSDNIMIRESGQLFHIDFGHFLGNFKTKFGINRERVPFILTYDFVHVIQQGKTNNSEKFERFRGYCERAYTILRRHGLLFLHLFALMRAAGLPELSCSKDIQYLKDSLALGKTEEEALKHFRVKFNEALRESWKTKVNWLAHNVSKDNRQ
PI3-kinase p110-alpha/p85-alpha, sequence (P27986 whole entry): as the sequence (P27986 whole entry) above
PI3-kinase p110-alpha/p85-alpha, sequence (P42336 whole entry): as the sequence (P42336 whole entry, canonical isoform) above

pIC50 [1]: 8.04
pKi [1]: 8.29
half-life at 1 µM [2]: 44.7 min
pIC50 [3]: 6.97
pKi [3]: 7.05
pIC50 [4]: 5.74
clearance [5]: 52.4 mL/min/kg
pIC50 [6]: 6.59
pKi [6]: 6.71
remaining at 1 h, 1 µM [7]: 47.8%
Cmax [8]: 2570 ng/mL
pIC50 [9]: 6.51
pIC50 [10]: 6.56
pKi [10]: 6.61
Papp B→A at 2 h, 2 µM [11]: 8.4 ×10⁻⁶ cm/s
inhibition [12]: 59%
microsomal CLint at 1 µM [13]: 32.8 µL/min/mg
Papp A→B at 2 h, 2 µM [14]: 7.8 ×10⁻⁶ cm/s
remaining at 1 h, 1 µM [15]: 42.6%
inhibition [17]: 78%
half-life at 1 µM [18]: 58.3 min
pIC50 [19]: 5.54
microsomal CLint at 1 µM [20]: 24.8 µL/min/mg
SMILES: N#Cc1c(N2CCOCC2)sc(-c2nc[nH]n2)c1-c1ccc(NC(=O)Nc2ccccc2Cl)cc1
pIC50 [16]: < 4.52
